Assay outcomes deposited in PubChem BioAssay by Johns Hopkins Ion Channel Center.
In the library only some 3.8% were active in any assay of this set; here they are far more common.
hERG protect: shields human hERG channel from block by proarrhythmic agents. Q12809. CHO-hERG, FluxOR thallium flux, dofetilide IC70 present. 0.51% of 310,000 active. activation (rescue from dofetilide block), less the hit threshold, % at 10 µM. AID 1511;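 active means activation above the mean of controls blocked by dofetilide plus 5 SD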;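 further: thallium influx through hERG after potassium depolarization seen as dye fluorescence rise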
KCNQ1 block: human KCNQ1 channel inhibition; CHO-K1 KCNQ1, FluxOR thallium flux fluorescence; hits give high values; B-score at 10 µM; P51787; 1.3% of 310,000 active; AID 2642;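 active means compounds whose thallium flux B-score, printed positive for inhibition, exceeds three library SD while starting fluorescence stays within three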;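 further: channel opened by potassium depolarization with thallium stimulus after 20 min compound exposure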
Target sequence (P51787 whole entry, looked up): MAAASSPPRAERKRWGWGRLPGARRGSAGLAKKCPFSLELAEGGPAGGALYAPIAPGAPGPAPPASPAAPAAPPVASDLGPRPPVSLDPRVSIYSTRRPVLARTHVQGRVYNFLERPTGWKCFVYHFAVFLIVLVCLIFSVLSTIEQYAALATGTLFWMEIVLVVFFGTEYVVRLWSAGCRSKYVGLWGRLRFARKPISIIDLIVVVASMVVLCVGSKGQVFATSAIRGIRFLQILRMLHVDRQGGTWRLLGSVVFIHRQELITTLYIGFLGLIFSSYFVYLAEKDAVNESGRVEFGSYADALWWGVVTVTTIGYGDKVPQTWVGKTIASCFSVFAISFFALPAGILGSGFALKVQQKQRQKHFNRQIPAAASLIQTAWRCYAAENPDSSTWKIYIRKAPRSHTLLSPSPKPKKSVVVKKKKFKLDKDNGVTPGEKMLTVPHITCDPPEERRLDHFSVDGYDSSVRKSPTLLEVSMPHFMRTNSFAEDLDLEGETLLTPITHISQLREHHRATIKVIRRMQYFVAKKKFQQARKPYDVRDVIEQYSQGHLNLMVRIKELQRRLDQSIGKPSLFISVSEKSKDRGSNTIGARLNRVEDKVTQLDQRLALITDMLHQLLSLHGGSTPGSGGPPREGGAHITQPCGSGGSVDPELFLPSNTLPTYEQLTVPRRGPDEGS
KCNQ1 act: potentiators or activators of human KCNQ1 potassium channel. B-score at 10 µM. P51787. 0.35% of 310,000 active. AID 2648. CHO-K1 KCNQ1, thallium flux FluxOR fluorescence; hits give high values;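 active means fluorescence ratio B-score, a plate-corrected score, at least three library SD, with initial intensity B-score within 5 SD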
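System: CHO-K1 cells stably expressing KCNQ1 / Medium: assay buffer for compound exposure, DMSO matched across wells / Reagent: thallium- and potassium-containing depolarizing buffer / Compound: one concentration, matched DMSO / Incubation: 20 min compound pretreatment at room temperature / Measured by: kinetic FluxOR fluorescence, 10 s baseline plus 110 s post-stimulus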
KCNK3 block: human KCNK3 channel inhibition, primary screen; CHO-KCNK3 thallium flux, FluxOR fluorescence; hits give low values; B-score at 10 µM; 0.84% of 340,000 active; AID 602410; O14649;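 active means B-score under library mean minus 4 SD, starting fluorescence ratio at most library mean plus 5 SD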;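 further: more negative B-score means stronger inhibition of thallium flux through KCNK3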
KCNK9 inh: human KCNK9 channel inhibition; AID 488922; HEK293 KCNK9, FluxOR thallium flux fluorescence; hits give low values; Q9NPC2; B-score at 10 µM; 1.2% of 310,000 active;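 active means ratio B-score over 3 SD below the library mean, with starting fluorescence within 5 SD of its mean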;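 further: negative B-score means less thallium flux so channel inhibition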
Kir21 block: Kir2.1 (mouse) channel inhibition | P35561 | 0.85% of 310,000 active | AID 1672 | HEK293-Kir2.1, FluxOR thallium flux fluorescence; hits give low values | B-score at 10 µM;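 active means fluorescence ratio B-score at or below minus 3 SD of library scores, with starting-brightness B-score within 2 SD, cut at about -4.2 in these data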;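 further: channel flux triggered by added potassium and thallium sulfate stimulus; B-score of peak minus minimum fluorescence over baseline after thallium stimulus; more negative B-score means stronger Kir2.1 block with less thallium influx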
Active calls of the source: *; i = inactive; nt = no result shown.

SMILES	hERG protect	KCNQ1 block	KCNQ1 act	KCNK3 block	KCNK9 inh	Kir21 block
Cc1ccc(NC(=O)C(C)c2cccc(C(=O)c3ccccc3)c2)cc1O (stereo unspecified)	-15	8*	i	i	i	-0.96
COCCNC(=O)C(c1ccc(C)o1)N(Cc1ccc(OC)cc1)C(=O)Cn1nnc2ccccc21 (stereo unspecified)	6.5*	i	i	i	i	0.22
Cc1nnc(SCCCN2C(=O)c3ccccc3C2=O)o1	-11	i	i	i	i	-1.4
CC(=O)c1cc2c(cc1NC(=O)Cn1cnc3ccccc3c1=O)OCO2	nt	nt	nt	i	nt	nt
COc1ccc(OC)c(Nc2nc(-c3sc(N)nc3C)cs2)c1	-9	i	i	i	-6.7*	0.1
CCC(=O)Nc1cccc(-c2csc(-c3ccccc3)n2)c1	-10	i	i	i	-7.4*	0.1
NNc1nc(Nc2ccc([N+](=O)[O-])cc2)nc(N2CCCCCC2)n1	-5	6*	i	i	i	-0.97
O=C(CC(c1ccccc1)c1ccccc1O)NCc1ccccc1Cl (stereo unspecified)	-10	i	i	i	-7.5*	-1.5
CCC(C)c1ccc(S(=O)(=O)N2CCN(C(=O)c3ccc(Cl)c(S(=O)(=O)N4CCOCC4)c3)CC2)cc1 (stereo unspecified)	nt	nt	nt	-9.6*	nt	nt
Cc1ccc(Cc2c(C)nc3nc(SCC(=O)NCCCN4CCOCC4)nn3c2C)cc1	-15	i	i	i	i	-0.14
CCCCn1c(N)c(N(CCC(C)C)C(=O)c2ccc(-c3ccc([N+](=O)[O-])cc3)o2)c(=O)[nH]c1=O	nt	nt	nt	i	nt	nt
Cc1ccc(N2NC(=O)/C(=C\c3cc4c(cc3[N+](=O)[O-])OCO4)C2=O)cc1C	-7	i	i	i	i	-6.5*
CCc1ccc2c(c1)cc(C)c1nnc(SCC(=O)Nc3cc(OC)c(OC)cc3C(=O)O)n12	-8	i	i	i	i	-0.2
COc1ccc(CNC(=O)c2sc3nc4c(c(C(F)(F)F)c3c2N)CCC4)cc1	-9	i	i	nt	i	-5.1*
Cc1ccc(CCC2C3=C(CCCC3=O)OC3=C2C(=O)CCC3)cc1	-3	i	i	i	i	-1.1
Cc1[nH]n(-c2cccc3ccccc23)c(=O)c1/C=N/c1sc2c(c1C#N)CCC2	2	i	11*	i	i	0.58
CNC(=S)NNC(=O)c1ccc2c(c1)OCO2	-10	i	i	i	i	0.52
CCN(CC)c1nc(C(F)(F)F)nc2c1nnn2Cc1ccccc1	-6	6*	i	i	i	-0.96
CN1C(=O)NC2C1N(S(C)(=O)=O)CCN2S(C)(=O)=O (stereo unspecified)	-12	i	i	i	i	-0.55
CCOc1cccc(-c2c(C(=O)N/N=C/c3ccncc3)nnn2-c2nonc2N)c1	-10	i	i	i	i	0.68
COc1ccc(OCCCC(=O)N2CCCc3ccccc32)cc1	-8	i	i	i	i	-2.9
CCc1nn2cc(C(=O)c3cc(Cl)ccc3O)cnc2c1-c1ccc(F)cc1	-10	8*	i	i	i	-0.43
O=C(Nc1ccc(OC(=O)c2cccs2)cc1)c1ccco1	-3	i	i	i	i	1.2
CCCCCC(C)NC(=O)c1ccoc1C (stereo unspecified)	-9	i	i	i	i	-2.4
CCc1nnc(NC(=O)CCC(=O)N2CCN(C3CCCCC3)CC2)s1	4	i	13*	i	i	-0.13
SMILES	hERG protect	KCNQ1 block	KCNQ1 act	KCNK3 block	KCNK9 inh	Kir21 block
CCOC(=O)C1(Cc2cccc(OC)c2)CCN(C/C=C/c2ccc(OC)cc2)CC1	-22	7*	i	i	i	-0.32
CC1CN(c2ccc([N+](=O)[O-])c(NCCOc3ccc(Cl)cc3)c2)CC(C)N1 (stereo unspecified)	-30	9*	i	i	i	-8*
CCc1ccc(N(CC(=O)NCc2ccc(OC)cc2)C(=O)CCC(=O)Nc2ccccn2)cc1	-2	i	i	i	i	-0.04
O=C(O)c1ccc(COc2ccc(Cl)cc2)o1	-12	i	i	i	i	-2.3
COc1ccc(-c2ocnc2C(=O)N2CCN(Cc3cccnc3)CC2)cc1	-8	i	i	i	i	0.42
O=C(Nc1ccccc1C(=O)O)c1ccc2c(c1)C(=O)N(c1cccc([N+](=O)[O-])c1)C2=O	7.0*	i	i	i	i	0.52
COc1ccccc1CN=C1Nc2ccccc2CS1	-10	i	i	i	i	-13*
CC1CCN(CCCNC(=O)c2ccc(CSCc3cccc(Cl)c3)o2)CC1	-13	i	i	i	i	-6.7*
CN(C)CCN(C(=O)c1ccc2ccccc2c1)c1nc2c(F)cccc2s1	-14	i	i	i	i	1.7
Nc1ccc(S(=O)(=O)N2CCCc3ccccc32)cc1	-5	i	i	i	i	-5.7*
CCN(CC(=O)NCc1cccs1)CC(=O)Nc1ccc(C(N)=O)cc1	nt	nt	nt	i	nt	nt
O=C(/C=C/c1ccc(O)cc1)c1ccccc1	-18	i	i	i	i	0.83
Cn1nnnc1SCC(=O)Nc1cc(S(=O)(=O)N2CCCC2)ccc1Cl	-13	i	i	i	i	1.5
Cc1cc(C)c2sc(NNC(=O)c3ccc(S(=O)(=O)N4CCc5ccccc5C4)cc3)nc2c1	-6	7*	i	i	i	0.14
Cc1ccc(CN2CCN(/N=C/c3ccc(O)c(O)c3)CC2)cc1	7.1*	i	i	i	i	0.8
COc1ccc(NC2CCCN(C(=O)CSc3ccccc3)C2)cc1 (stereo unspecified)	-7	i	i	i	i	-3.2
Cc1c(NC(=O)CN2C(=O)c3cccc4cccc2c34)c(=O)n(-c2ccccc2)n1C	-2	i	i	i	i	-0.14
O=C(O)CCSCC(=O)Nc1c(C(=O)C2CC2)oc2ccccc12	-8	i	i	i	i	-0.62
O=C(NC(=S)N1CCCc2ccccc21)c1ccc(Br)cc1	43*	i	16*	i	i	-1.6
c1ccc(CN2CCN(CCOCCOc3cccc4ccccc34)CC2)cc1	-14	i	i	i	i	-14*
Cc1cc(C)nc(SCc2nnc(SCC(=O)Nc3nc(-c4ccccc4)cs3)n2-c2ccccc2)n1	6.5*	i	i	i	i	0.06
CC(C)c1ccc(CC(C)C2C3=C(CCCC3=O)OC3=C2C(=O)CCC3)cc1 (stereo unspecified)	-15	7*	i	i	i	-0.01
O=C(c1ccc([N+](=O)[O-])cc1)N1CCN(C(=O)c2cccs2)CC1	-10	i	i	i	i	0.38
Cc1noc(/C=C/c2ccc(-c3ccccc3Cl)o2)c1[N+](=O)[O-]	-6	7*	i	i	i	0.76
